Data as given in ChEMBL document CHEMBL1152715, “13-Methyl-substituted des-C,D analogs of (20S)-1alpha,25-dihydroxy-2-methylene-19-norvitamin D3 (2MD): synthesis and biological evaluation” (Bioorg Med Chem, 2009).

Tests used:
[1] = molecular target: T1, Vitamin D3 receptor (Rattus norvegicus, UniProt P13053); assay: Activity at VDR in rat ROS 17/2.8 cells assessed as transcriptional activation of 24-hydroxylase gene promoter after 16 hrs by luciferase reporter gene assay; type: cell-based
T1 sequence (P13053 whole entry): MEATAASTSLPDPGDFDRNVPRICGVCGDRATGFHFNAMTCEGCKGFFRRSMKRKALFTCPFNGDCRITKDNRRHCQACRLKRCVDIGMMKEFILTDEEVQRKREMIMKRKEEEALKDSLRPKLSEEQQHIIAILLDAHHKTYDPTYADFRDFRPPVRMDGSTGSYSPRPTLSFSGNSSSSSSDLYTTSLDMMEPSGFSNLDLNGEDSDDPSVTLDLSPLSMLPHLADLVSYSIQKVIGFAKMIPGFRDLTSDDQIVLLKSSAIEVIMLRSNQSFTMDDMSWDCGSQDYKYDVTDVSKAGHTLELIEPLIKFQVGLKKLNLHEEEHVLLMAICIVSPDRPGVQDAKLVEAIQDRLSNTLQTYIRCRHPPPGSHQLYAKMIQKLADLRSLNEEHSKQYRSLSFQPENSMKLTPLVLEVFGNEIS
Method in brief: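 ROS 17/2.8 rat osteosarcoma cells stably transfected with a 24-hydroxylase promoter–luciferase reporter were dosed over a concentration range and harvested 16 h later. Luciferase was read on a luminometer.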

[2] = tested on: HL-60; assay: Induction of cell differentiation of human HL60 cells to monocytes by NBT reduction assay; type: functional, cell-based
[3] = tested on: HL-60; assay: Ratio of EC50 of drug to EC50 of 1-alpha,25-(OH)2D3 for induction of cell differentiation of human HL60 cells to monocytes by NBT reduction assay
[4] = molecular target: T1, Vitamin D3 receptor; assay: Displacement of [3H]1-alpha,25-(OH)2D3 from rat recombinant full length VDR
Method in brief: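 It was incubated overnight on ice with 1 nM (final) [3H]1α,25-(OH)2D3 plus unlabeled competitor, ethanol <10%. Bound ligand was collected on hydroxylapatite, washed and scintillation counted. […] Runs were in duplicate.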

[5] = tested on: Rattus norvegicus; assay: Effect on bone calcium mobilization in vitamin D-deficient weanling rat assessed as increase in serum calcium level at 5.7 ug/kg, ip administered as 7 consecutive daily doses measured 24 hrs after last dose relative to untreated control; type: functional
Method in brief: (§1)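 Weanling male rats were fed a 0.47% Ca diet for 1 week, then a 0.02% Ca diet for 3 weeks. In the final week they received daily intraperitoneal doses for 7 days in 0.1 mL propylene glycol/ethanol (95:5); controls got vehicle. There were 5–6 rats per group. Serum Ca and the intestinal serosal/mucosal Ca ratio were compared with vehicle.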

[6] = tested on: Rattus norvegicus; assay: Effect on bone calcium mobilization in vitamin D-deficient weanling rat assessed as increase in serum calcium level at 22.8 ug/kg, ip administered as 7 consecutive daily doses measured 24 hrs after last dose relative to untreated control; type: functional; method in brief: as §1
[7] = tested on: Rattus norvegicus; assay: Effect on bone calcium mobilization in vitamin D-deficient weanling rat assessed as increase in serum calcium level at 1.9 ug/kg, ip administered as 7 consecutive daily doses measured 24 hrs after last dose relative to untreated control; type: functional; method in brief: as §1
[8] = tested on: Rattus norvegicus; assay: Effect on bone calcium mobilization in vitamin D-deficient weanling rat assessed as increase in serum calcium level at 5.5 ug/kg, ip administered as 7 consecutive daily doses measured 24 hrs after last dose relative to untreated control; type: functional; method in brief: as §1
[9] = tested on: Rattus norvegicus; assay: Effect on bone calcium mobilization in vitamin D-deficient weanling rat assessed as increase in serum calcium level at 165 ug/kg, ip administered as 7 consecutive daily doses measured 24 hrs after last dose relative to untreated control; type: functional; method in brief: as §1
[10] = tested on: Rattus norvegicus; assay: Effect on bone calcium mobilization in vitamin D-deficient weanling rat assessed as increase in serum calcium level at 55 ug/kg, ip administered as 7 consecutive daily doses measured 24 hrs after last dose relative to untreated control; type: functional; method in brief: as §1
[11] = tested on: Rattus norvegicus; assay: Effect on calcium transport in vitamin D-deficient weanling rat intestine assessed as increase in ratio of serosal to mucosal calcium level at 165 ug/kg, ip administered as 7 consecutive daily doses measured 24 hrs after last dose; type: functional; method in brief: as §1
[12] = tested on: Rattus norvegicus; assay: Effect on calcium transport in vitamin D-deficient weanling rat intestine assessed as increase in ratio of serosal to mucosal calcium level at 5.5 ug/kg, ip administered as 7 consecutive daily doses measured 24 hrs after last dose; type: functional; method in brief: as §1
[13] = tested on: Rattus norvegicus; assay: Effect on calcium transport in vitamin D-deficient weanling rat intestine assessed as increase in ratio of serosal to mucosal calcium level at 55 ug/kg, ip administered as 7 consecutive daily doses measured 24 hrs after last dose; type: functional; method in brief: as §1

SMILES | EC50 [1] [nM] | EC50 [2] [nM] | Ratio EC50 [3] | Ki [4] [nM] | fold change (FC) [5] | fold change (FC) [6] | fold change (FC) [7] | fold change (FC) [8] | fold change (FC) [9] | fold change (FC) [10] | Ratio [11] | Ratio [12] | Ratio [13]
C=C1[C@H](O)CC(=C/C=C/C/C(C)=C/[C@@H](C)CCCC(C)(C)O)C[C@H]1O | > 100 | > 1000 | >333 | 60 | – | – | – | – | – | – | – | – | –
C=C1[C@H](O)CC(=C/C=C\C/C(C)=C/[C@@H](C)CCCC(C)(C)O)C[C@H]1O | > 100 | > 1000 | >333 | > 1000 | – | – | – | – | – | – | – | – | –
C=C1[C@H](O)CC(=C/C=C/CCC[C@@H](C)CCCC(C)(C)O)C[C@H]1O | 50 | 300 | 100 | 50 | 0.1 | 0.2 | -0.2 | – | – | – | – | – | –
C=C1[C@H](O)CC(=C/C=C/C[C@H](C)C[C@@H](C)CCCC(C)(C)O)C[C@H]1O | 3 | 6 | 2 | 30 | – | – | – | – | – | – | – | – | –
C=C1[C@H](O)CC(=C/C=C/C[C@@H](C)C[C@@H](C)CCCC(C)(C)O)C[C@H]1O | 90 | 300 | 100 | 10 | – | – | – | -0.2 | -0.1 | -0.2 | -0.9 | 0.4 | -0.5
